The list is not random: actives were taken first. Their share in the collection is about 3.7%.
GPR7 antagonist: human neuropeptides B/W receptor 1 antagonism. inhibition, % at 4.4 µM. AID 1861. GPR7-expressing cells, fluorescence antagonist assay. actives 1.1% (n = 290,000). P48145; in the data active = inhibition above about 16%, passing the limit was not always enough;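 note: cells stimulated with the agonist NPW; 0% = agonist with vehicle and 100% = vehicle without agonist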
Target sequence (P48145 whole entry, looked up): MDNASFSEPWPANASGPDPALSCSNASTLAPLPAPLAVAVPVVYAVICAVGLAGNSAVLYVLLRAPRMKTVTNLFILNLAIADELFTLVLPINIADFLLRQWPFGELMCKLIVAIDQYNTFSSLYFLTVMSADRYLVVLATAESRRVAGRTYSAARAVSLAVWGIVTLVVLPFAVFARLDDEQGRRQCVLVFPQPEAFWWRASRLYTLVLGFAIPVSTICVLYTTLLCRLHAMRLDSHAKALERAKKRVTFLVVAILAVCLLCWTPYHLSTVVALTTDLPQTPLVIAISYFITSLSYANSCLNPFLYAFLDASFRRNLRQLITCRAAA
PGE2 EP2 inh: EP2 receptor (human) inhibition | P43116 | C6 glioma cells expressing human EP2, cAMP TR-FRET; cells stimulated with saturating PGE2 | inhibition, % at 25 µM | actives 0.52% (n = 260,000) | AID 1422;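 active = percent inhibition above 40 after rounding to a whole number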;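 note: rat C6 glioma host cells with rolipram phosphodiesterase inhibitor present; the protocol text gives 20 µM as final concentration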
OX1R antag-1: blocks the human orexin 1 receptor; O43613; OX1R-expressing cells, FRET antagonist read-out; inhibition, % at 6.6 µM; actives 1.8% (n = 330,000); in the data active = inhibition mostly above about 38%, no sharp cut-off; inactive = mostly below about 40%;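 note: 0% = agonist challenge alone and 100% = reference antagonist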
OX1R antag-2: human HCRTR1 antagonism; O43613; CHO/OX1R cells, Fluo-8 calcium fluorescence, orexin A; inhibition, % at 5 µM; actives 0.43% (n = 330,000);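 active = inhibition above its plate's threshold, mean inhibition of all tested compounds on the plate plus 3 SD, cut at about 37% in these data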;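 note: 0% = orexin A challenge wells and 100% = SB-334867-A antagonist wells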
CHO parental Ca: signal in parental CHO cells, OX1R antagonist counter-screen; parental CHO-K1, ATP-induced calcium, Fluo-8 fluorescence; inhibition, % at 5.6 µM; actives 0.63% (n = 330,000);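 active = inhibition above that plate's mean sample inhibition plus 3 SD, cut at about 26% in these data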;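 note: 0% = ATP-challenged DMSO wells and 100% = DMSO wells without ATP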
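Material – parental CHO cells · Reagent – ATP stimulus · Compound – single nominal dose of 5.6 µM per compound · Detection – Fluo-8 fluorescence · Read-out basis – percent inhibition of calcium signal · Controls – ATP-challenged DMSO wells low, unchallenged DMSO wells high · Repeats – no replicates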
EP2 mod: EP2 receptor (human) modulation. AID 940. EP2-expressing cells, cAMP HTRF FRET, PGE2 co-stimulation. actives 0.83% (n = 260,000). induction, % at 25 µM. P43116;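 active = compounds whose cAMP rise, as percent of the full-agonist control response, exceeds 60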;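 note: rat C6 glioma line stably carrying human EP2 under a CMV promoter; the protocol text gives 20 µM as final concentration; 100% = response of wells given 1 µM PGE2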
OX1R HTRF confirm: OX1R (human) antagonism, HTRF confirmed. shares compounds with OX1R antag-1. OX1R-expressing cells, HTRF antagonist assay. inhibition, % at 6.6 µM. actives 49% (n = 1,800); in the data active = inhibition above about 55%;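 note: CHO cells expressing OX1R stimulated with orexin A at about EC80; 0% = agonist challenge alone and 100% = reference antagonist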
CHO-K1 HTRF cnt: counter-screen for OX1R antagonists: effect in parental CHO-K1 cells; inhibition, % at 6.6 µM; shares compounds with OX1R antag-1; HTRF counterscreen; actives 48% (n = 1,800); in the data active = inhibition above about 17%;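 note: 0% = agonist challenge with vehicle and 100% = vehicle alone without agonist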
* = called active by the depositor; . = no result shown; + = active, no number.

SMILES	GPR7 antagonist	PGE2 EP2 inh	OX1R antag-1	OX1R antag-2	CHO parental Ca	EP2 mod	OX1R HTRF confirm	CHO-K1 HTRF cnt
CCOC(=O)C1(CC)NC(c2cccc(F)c2)C2C(=O)N(CC)C(=O)C21 (stereo unspecified)	10	9	89*	-6	-3	-8	11	-2
CC(=O)Nc1ccc(NC(=O)Nc2cccc(Cl)c2)cc1	1	.	-2	-24	-5	.	.	.
CN1CCN(c2ccc(NC(=O)COc3ccccc3[N+](=O)[O-])cc2)CC1	-18	3	58	-21	-22	-27	.	.
S=C(NCCc1ccccc1)Nc1ccc(Cl)cc1	-12	9	28	1	-1	-45	.	.
CC(=O)Oc1cccc2c1C(=O)c1c(OC(C)=O)cc(C(=O)O)cc1C2=O	-8	13	95*	-7	5	20	56*	112*
CCCCN(Cc1nc2ccccc2c(=O)[nH]1)C(=O)COc1ccc(F)cc1Cl	.	.	3	-7	-10	.	.	.
COc1c(C)cc(C(=O)C2CCCN(C(=O)c3ccc4cc[nH]c4c3)C2)cc1C (stereo unspecified)	-7	9	82*	-6	-22	-44	72*	-4
COc1ccc(OC)c(N2C(=O)CC(Cc3cc(C)cc(C)c3)C2=O)c1 (stereo unspecified)	-14	6	10	-6	-13	0	.	.
CCOC(=O)CN1C=C(c2ccc3ccccc3n2)C(C[N+](=O)[O-])c2ccccc21 (stereo unspecified)	-9	6	117*	-20	-21	5	55*	67*
Oc1nc(Nc2ccc(F)cc2)sc1/C=C1\C=Nc2ccccc21	6	9	93*	23	2	-45	23	-1
COc1cccc(C(=O)N(Cc2nc(-c3cccc(C)c3)no2)C(C)C)c1OC	-12	7	81*	11	-13	8	69*	-9
O=C(c1cccs1)N1CCN(c2nc3ccccc3s2)CC1	-4	.	87*	-19	-12	.	22	2
c1nc(NC2CCCC2)c2[nH]cnc2n1	0	14	4	-12	-9	-17	.	.
COc1ccc(C)cc1S(=O)(=O)Nc1cc2c3c(c1)C(C)C(=O)N3CCC2 (stereo unspecified)	.	.	14	-14	-10	.	.	.
Cc1ccc(-c2c(C(=O)N/N=C/c3ccc(C)o3)nnn2-c2nonc2N)cc1	8	.	17	-8	1	.	.	.
COc1ccc(CCNC(=O)C2CCCN2C(=O)Nc2ccc(Cl)cc2)cc1OC (stereo unspecified)	-17	.	8	-22	-25	.	.	.
NC(=O)c1cc(S(=O)(=O)NCc2cccs2)cs1	-8	.	1	-10	-6	.	.	.
CCCCn1c(=NC(=O)c2cccnc2)c(C(=O)OCC)cc2c(=O)n3ccccc3nc21	-10	10	.	.	.	31	.	.
CC(C)Cn1c(N)c(C(=O)COC(=O)c2ccc(O)cc2)c(=O)n(C)c1=O	2	5	18	-11	1	-41	.	.
CCCCNc1nc(CC)c2c(c1C#N)CCCC2	-5	5	18	-10	-8	52	.	.
O=c1c2cc(Br)ccc2nc2n1CCCCC2	1	11	17	-21	-16	-4	.	.
CC(C)N1C(=O)CCC1C(=O)N1CCCc2ccccc21 (stereo unspecified)	-10	5	2	-6	-13	18	.	.
CC(=O)Nc1ccc(/C=C/c2ccc3cccc([N+](=O)[O-])c3n2)cc1	-6	10	87*	8	-15	-16	62*	10
CCCc1nnc(NC(=O)CC(=O)Nc2ccccc2C(=O)O)s1	-2	9	15	-8	3	15	.	.
Cn1c(=O)c2nc(Cl)c(-c3ccccc3)nc2n(C)c1=O	8	10	87*	-16	-5	13	52	80*
SMILES	GPR7 antagonist	PGE2 EP2 inh	OX1R antag-1	OX1R antag-2	CHO parental Ca	EP2 mod	OX1R HTRF confirm	CHO-K1 HTRF cnt
C/C(N)=C(/C#N)C(=O)COC(=O)CCSc1ccccc1Cl	6	11	18	6	15	-8	.	.
O=C1OCCN1/N=C/c1ccc([N+](=O)[O-])o1	-3	14	79*	14	-13	12	60*	93*
Cc1ccc2c(c1)c1nc3ccccc3nc1n2C	-20	.	94*	10	-17	.	91*	5
COc1ccc(OCCOC(=O)C(C)NS(=O)(=O)c2ccc(NC(C)=O)cc2)cc1 (stereo unspecified)	.	.	4	12	-15	.	.	.
COCC(=O)N1CCN(c2ccc([N+](=O)[O-])cc2)CC1	-10	20	160*	-6	-7	14	39	41*
Nc1nnc(-c2cc3ccccc3oc2=O)s1	-8	23	152*	-18	4	-1	36	50*
Cc1c(C(=O)Nc2nccs2)oc2c(Cl)cccc12	.	.	77*	-4	-16	.	67*	14
CCOC(=O)c1cccc(NC(=O)CCCn2c(=O)c3cccn3c3cccnc32)c1	-3	.	80*	-9	-23	.	80*	8
O=C(N=Nc1c(O)[nH]c2ccccc12)c1cc(NS(=O)(=O)c2cccs2)cc(NS(=O)(=O)c2cccs2)c1	-4	5	14	-1	10	-5	.	.
Cc1onc(-c2ccccc2Cl)c1C(=O)OCN1C(=O)c2ccccc2C1=O	-11	8	40	14	-25	57	.	.
CN(C)CCNC(=O)C(=O)NCC1OCCN1S(=O)(=O)c1ccc([N+](=O)[O-])cc1 (stereo unspecified)	-8	13	89*	-1	-7	-10	41	60*
COC(=O)CN1C(=O)N/C(=C/c2ccccc2OC)C1=O	-6	4	119*	-17	-5	-38	19	6
O=C(CNc1cc(S(=O)(=O)N2CCOCC2)ccc1NCC1CCCO1)Nc1ccc(C(F)(F)F)cc1 (stereo unspecified)	.	.	16	-18	-10	.	.	.
Cc1cccn2cc(-c3cccc(NC(=O)c4cccs4)c3)nc12	3	7	111*	-4	-24	-42	93*	-1
Cc1ncsc1CCOC(=O)c1ccc([N+](=O)[O-])cc1	-5	8	82*	-19	-6	15	29	34*
COc1ccc(OCC(=O)c2c(O)c3ccccc3oc2=O)cc1	-8	10	17	-6	-17	-10	.	.
CCNc1ccc(C(=O)OCC(=O)N2CCCC2)cc1[N+](=O)[O-]	3	.	140*	-18	-4	.	34	56*
O=C(Cc1ccc([N+](=O)[O-])cc1)Nc1nccs1	5	0	12	-13	1	-3	.	.
O=C(Oc1cccc(Nc2ncnc3ccccc23)c1)c1cccnc1	9	9	39	4	6	-76	.	.
